Laboratory results published in ChEMBL document CHEMBL1828575, “Design, synthesis and antiproliferative activities of biarylolefins based on polyhydroxylated and carbohydrate scaffolds” (Eur J Med Chem, 2011).
Calls of active or inactive are those of the source. No cut-off for these calls is given here.

Experiments:
[1] = tested on: HL-60; assay: Cytotoxicity against human HL60 cells at 10^-5 M after 72 hrs by MTS assay; format: functional; settings: HL-60, 72 h, read-out: GI
In short: (§1)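 Cells grown in RPMI with 10% fetal calf serum, penicillin, streptomycin and fungizone under 5% CO₂. Plated in 96-well plates and dosed 24 h later with compound in DMSO (1% final DMSO; controls got DMSO alone). After 72 h, MTS was added for 3 h at 37 °C and A490 read. Inhibition = (1 − OD treated/OD control) × 100, in triplicate.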

[2] = Antiproliferative activity against human HL60R cells after 72 hrs by MTS assay; format: functional, cell-based
[3] = tested on: HT-29; assay: Cytotoxicity against human HT-29 cells at 10^-5 M after 72 hrs by MTS assay; format: functional; settings: HT-29, 72 h, read-out: GI; in short: as §1
[4] = tested on: HCT-15; assay: Cytotoxicity against human HCT15 cells at 10^-6 M after 72 hrs by MTS assay; format: functional; settings: HCT-15, 72 h, read-out: GI; in short: as §1
[5] = tested on: HT-29; assay: Cytotoxicity against human HT-29 cells at 10^-6 M after 72 hrs by MTS assay; format: functional; settings: HT-29, 72 h, read-out: GI; in short: as §1
[6] = Cytotoxicity against human HL60R cells at 10^-5 M after 72 hrs by MTS assay; format: functional, HL-60; settings: read-out: GI; in short: as §1
[7] = tested on: PC-3; assay: Antiproliferative activity against human PC3 cells after 72 hrs by MTS assay; format: functional, cell-based; settings: PC-3, 72 h
In short: (§2)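 Cell lines grown in RPMI with 10% fetal calf serum plus penicillin, streptomycin and fungizone under 5% CO2. Compounds in DMSO (1% final; controls got DMSO alone) were added 24 h after plating. After 72 h exposure, MTS was added for 3 h at 37 °C and A490 read. Inhibition = (1 − OD treated/OD control)×100, in triplicate. IC50s came from separate duplicate dose-response experiments.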

[8] = species: Ovis aries; assay: Inhibition of sheep brain tubulin polymerization at 10 uM
In short: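 Microtubule protein from sheep brain, purified by two assembly/disassembly cycles (37 °C/0 °C), in 100 mM MES pH 6.6, 1 mM EGTA, 0.5 mM MgCl₂. Compounds in DMSO were tested at a single concentration, with incubation at 37 °C for 10 min and then 0 °C for 5 min before measuring assembly rate, following a modified Guénard protocol.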

[9] = tested on: HCT-116; assay: Cytotoxicity against human HCT116 cells at 10^-5 M after 72 hrs by MTS assay; format: functional; settings: HCT-116, 72 h, read-out: GI; in short: as §1
[10] = tested on: SK-OV-3; assay: Antiproliferative activity against human SKOV3 cells after 72 hrs by MTS assay; format: functional, cell-based; settings: SK-OV-3, 72 h; in short: as §2
[11] = tested on: MCF7; assay: Cytotoxicity against human MCF7 cells at 10^-5 M after 72 hrs by MTS assay; format: functional; settings: MCF7, 72 h, read-out: GI
[12] = tested on: K562; assay: Cytotoxicity against human K562 cells at 10^-6 M after 72 hrs by MTS assay; format: functional; settings: K562, 72 h, read-out: GI; in short: as §1
[13] = tested on: OVCAR-8; assay: Cytotoxicity against human OVCAR8 cells at 10^-6 M after 72 hrs by MTS assay; format: functional; settings: OVCAR-8, 72 h, read-out: GI
In short: (§3)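 Preliminary screen at 10^-5 and 10^-6 M. Cells were grown in RPMI with 10% fetal calf serum plus penicillin, streptomycin and fungizone under 5% CO₂, plated in 96-well plates, and dosed 24 h later from DMSO stocks (1% DMSO final, same in controls). After 72 h, MTS was added for 3 h at 37 °C and absorbance read at 490 nm. Inhibition was calculated as (1 − OD treated/OD control) × 100, in triplicate.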

[14] = tested on: K562; assay: Antiproliferative activity against human K562 cells after 72 hrs by MTS assay; format: functional, cell-based; settings: K562, 72 h; in short: as §2
[15] = tested on: PC-3; assay: Cytotoxicity against human PC3 cells at 10^-6 M after 72 hrs by MTS assay; format: functional; settings: PC-3, 72 h, read-out: GI; in short: as §3
[16] = Cytotoxicity against human HL60R cells at 10^-6 M after 72 hrs by MTS assay; format: functional; settings: read-out: GI; in short: as §1
[17] = tested on: SF-268; assay: Cytotoxicity against human SF268 cells at 10^-6 M after 72 hrs by MTS assay; format: functional; settings: SF-268, 72 h, read-out: GI; in short: as §3
[18] = Cytotoxicity against human MDA231 cells at 10^-5 M after 72 hrs by MTS assay; format: functional; settings: MDA-MB-231, 72 h, read-out: GI; in short: as §3
[19] = tested on: K562; assay: Cytotoxicity against human K562 cells at 10^-5 M after 72 hrs by MTS assay; format: functional; settings: K562, 72 h, read-out: GI; in short: as §1
[20] = tested on: HL-60; assay: Antiproliferative activity against human HL60 cells after 72 hrs by MTS assay; format: functional, cell-based; settings: HL-60, 72 h; in short: as §2
[21] = tested on: HCT-15; assay: Cytotoxicity against human HCT15 cells at 10^-5 M after 72 hrs by MTS assay; format: functional; settings: HCT-15, 72 h, read-out: GI; in short: as §1
[22] = tested on: SK-OV-3; assay: Cytotoxicity against human SKOV3 cells at 10^-5 M after 72 hrs by MTS assay; format: functional; settings: SK-OV-3, 72 h, read-out: GI; in short: as §3
[23] = tested on: PC-3; assay: Cytotoxicity against human PC3 cells at 10^-5 M after 72 hrs by MTS assay; format: functional; settings: PC-3, 72 h, read-out: GI; in short: as §3
[24] = tested on: MIA PaCa-2; assay: Cytotoxicity against human MIAPaCa2 cells at 10^-5 M after 72 hrs by MTS assay; format: functional; settings: MIA PaCa-2, 72 h, read-out: GI
[25] = tested on: OVCAR-8; assay: Antiproliferative activity against human OVCAR8 cells after 72 hrs by MTS assay; format: functional, cell-based; settings: OVCAR-8, 72 h; in short: as §2
[26] = tested on: HCT-116; assay: Cytotoxicity against human HCT116 cells at 10^-6 M after 72 hrs by MTS assay; format: functional; settings: HCT-116, 72 h, read-out: GI; in short: as §1
[27] = tested on: HCT-15; assay: Antiproliferative activity against human HCT15 cells after 72 hrs by MTS assay; format: functional, cell-based; settings: HCT-15, 72 h; in short: as §2
[28] = tested on: MCF7; assay: Cytotoxicity against human MCF7 cells at 10^-6 M after 72 hrs by MTS assay; format: functional; settings: MCF7, 72 h, read-out: GI
[29] = tested on: A549; assay: Cytotoxicity against human A549 cells at 10^-6 M after 72 hrs by MTS assay; format: functional; settings: A549, 72 h, read-out: GI; in short: as §1
[30] = Cytotoxicity against human MDA231 cells at 10^-6 M after 72 hrs by MTS assay; format: functional; settings: MDA-MB-231, 72 h, read-out: GI; in short: as §3
[31] = tested on: HL-60; assay: Cytotoxicity against human HL60 cells at 10^-6 M after 72 hrs by MTS assay; format: functional; settings: HL-60, 72 h, read-out: GI; in short: as §1
[32] = tested on: A549; assay: Cytotoxicity against human A549 cells at 10^-5 M after 72 hrs by MTS assay; format: functional; settings: A549, 72 h, read-out: GI; in short: as §1
[33] = tested on: SF-268; assay: Cytotoxicity against human SF268 cells at 10^-5 M after 72 hrs by MTS assay; format: functional; settings: SF-268, 72 h, read-out: GI; in short: as §3
[34] = tested on: OVCAR-8; assay: Cytotoxicity against human OVCAR8 cells at 10^-5 M after 72 hrs by MTS assay; format: functional; settings: OVCAR-8, 72 h, read-out: GI; in short: as §3
[35] = Antiproliferative activity against human MDA231 cells after 72 hrs by MTS assay; format: functional, cell-based; settings: MDA-MB-231, 72 h; in short: as §2
[36] = tested on: SK-OV-3; assay: Cytotoxicity against human SKOV3 cells at 10^-6 M after 72 hrs by MTS assay; format: functional; settings: SK-OV-3, 72 h, read-out: GI; in short: as §3
[37] = tested on: SF-268; assay: Antiproliferative activity against human SF268 cells after 72 hrs by MTS assay; format: functional, cell-based; settings: SF-268, 72 h; in short: as §2
[38] = tested on: MIA PaCa-2; assay: Cytotoxicity against human MIAPaCa2 cells at 10^-6 M after 72 hrs by MTS assay; format: functional; settings: MIA PaCa-2, 72 h, read-out: GI

IC50 [7] [µM] | IC50 [10] [µM] | IC50 [14] [µM] | IC50 [20] [µM] | SMILES | inhibition of growth at 10 µM [1] [%] | IC50 [2] [µM] | inhibition of growth at 10 µM [3] [%] | inhibition of growth at 1 µM [4] [%] | inhibition of growth at 1 µM [5] [%] | inhibition of growth at 10 µM [6] [%] | inhibition of growth at 10 µM [9] [%] | inhibition of growth at 10 µM [11] [%] | inhibition of growth at 1 µM [12] [%] | inhibition of growth at 1 µM [13] [%] | inhibition of growth at 1 µM [15] [%] | inhibition of growth at 1 µM [16] [%] | inhibition of growth at 1 µM [17] [%] | inhibition of growth at 10 µM [18] [%] | inhibition of growth at 10 µM [19] [%] | inhibition of growth at 10 µM [21] [%] | other results
0.27 | 0.07 | 0.18 | 0.68 | COc1ccc(C(=C(COC(C)=O)COC(C)=O)c2cc(OC)c(OC)c(OC)c2)cc1O | 74 | 2.72 | 63 | 18 | 0 | 90 | 59 | 34 | 25 | 0 | 14 | 1 | 16 | 75 | 78 | 77 | tubulin polymerization inhibition call (active/not active) [8]: inactive; inhibition of growth at 10 µM [22]: 84%; inhibition of growth at 10 µM [23]: 78%; inhibition of growth at 10 µM [24]: 51%; IC50 [25]: 1.9 µM; inhibition of growth at 1 µM [26]: 0%; IC50 [27]: 0.68 µM; inhibition of growth at 1 µM [28]: 5%; inhibition of growth at 1 µM [29]: 1%; inhibition of growth at 1 µM [30]: 0%; inhibition of growth at 1 µM [31]: 15%; inhibition of growth at 10 µM [32]: 67%; inhibition of growth at 10 µM [33]: 71%; inhibition of growth at 10 µM [34]: 94%; IC50 [35]: 1.03 µM; inhibition of growth at 1 µM [36]: 71%; IC50 [37]: 0.97 µM; inhibition of growth at 1 µM [38]: 0%
0.76 | 6.84 | 0.17 | 0.78 | COc1cc(C(=C(CO)CO)c2ccc3ccccc3c2)cc(OC)c1OC | 75 | 1.68 | 71 | 19 | 0 | 89 | 68 | 51 | 24 | 0 | 10 | 11 | 14 | 88 | 83 | 82 | tubulin polymerization inhibition call (active/not active) [8]: inactive; inhibition of growth at 10 µM [22]: 64%; inhibition of growth at 10 µM [23]: 75%; inhibition of growth at 10 µM [24]: 54%; IC50 [25]: 4.47 µM; inhibition of growth at 1 µM [26]: 0%; IC50 [27]: 0.39 µM; inhibition of growth at 1 µM [28]: 8%; inhibition of growth at 1 µM [29]: 3%; inhibition of growth at 1 µM [30]: 5%; inhibition of growth at 1 µM [31]: 17%; inhibition of growth at 10 µM [32]: 67%; inhibition of growth at 10 µM [33]: 85%; inhibition of growth at 10 µM [34]: 67%; IC50 [35]: 0.81 µM; inhibition of growth at 1 µM [36]: 5%; IC50 [37]: 1.25 µM; inhibition of growth at 1 µM [38]: 0%
0.69 | 6.51 | 0.45 | 0.82 | COc1ccc(/C(=C2\O[C@@H]([C@H](O)CO)[C@H]3OC(C)(C)O[C@@H]23)c2cc(OC)c(OC)c(OC)c2)cc1O | 79 | 1.49 | 8 | 11 | 6 | 95 | 58 | 43 | 15 | 1 | 0 | 12 | 16 | 69 | 90 | 82 | inhibition of growth at 10 µM [22]: 81%; inhibition of growth at 10 µM [23]: 77%; inhibition of growth at 10 µM [24]: 58%; IC50 [25]: 2.97 µM; inhibition of growth at 1 µM [26]: 1%; IC50 [27]: 0.63 µM; inhibition of growth at 1 µM [28]: 0%; inhibition of growth at 1 µM [29]: 0%; inhibition of growth at 1 µM [30]: 0%; inhibition of growth at 1 µM [31]: 10%; inhibition of growth at 10 µM [32]: 58%; inhibition of growth at 10 µM [33]: 73%; inhibition of growth at 10 µM [34]: 95%; IC50 [35]: 0.61 µM; inhibition of growth at 1 µM [36]: 6%; IC50 [37]: 1.1 µM; inhibition of growth at 1 µM [38]: 5%
